Measurements pooled from the literature.
Lines come from different studies, so protocols differ.
CDK4: Cyclin-dependent kinase 4 (CDK4, Homo sapiens, UniProt P11802)

The inhibition of `COCCCOc1cc(C[C@@H](C[C@H](N)[C@@H](O)C[C@H](C(=O)NCC(C)(C)C(N)=O)C(C)C)C(C)C)ccc1OC` is reported as 70% (Renin (REN, Homo sapiens, UniProt P00797); enzyme activity, inhibitor; 10 nM).
`C#Cc1n[nH]c2c(-c3cn([C@@H](C)c4ccccn4)c(=O)[nH]c3=O)cc(F)cc12` has an inhibition of 10% (Tyrosine-protein kinase Fes/Fps (FES, Homo sapiens, UniProt P07332); enzyme activity, inhibitor; 0.1 µM).
For `Clc1cccc(-c2c[nH]c3nccc(N4CCOCC4)c23)c1`, the ΔTm was over 7.4 °C (Serine/threonine-protein kinase 3 (STK3, Homo sapiens, UniProt Q13188); thermal stability, DSF).
With `Nc1ncc(-c2nc(N3CCOCC3)nc(N3CCOCC3)n2)c(C(F)F)n1` the remaining binding was 83% (Fibroblast growth factor receptor 3 (FGFR3, Homo sapiens, UniProt P22607, G697C); cell-free assay, competition with immobilised ligand; 10 µM).
With `CCOC(=O)[C@H]1Cc2c(cc([N+](=O)[O-])cc2[N+](=O)[O-])[C@@H](O)[C@@]12C(=O)Nc1ccc([N+](=O)[O-])cc12` the inhibition was 42.8% (CDK4; cell-free assay, inhibitor, TR-FRET; 1 µM).
`COC(=O)[C@H](CCCNC(=N)N)NC(=O)c1ccccc1` gave a Km of 10.8 mM (Protein-arginine deiminase type-3 (PADI3, Homo sapiens, UniProt Q9ULW8); enzyme activity, substrate).
The inhibition of `CCOC(=O)[C@H]1Cc2c(cc([N+](=O)[O-])cc2[N+](=O)[O-])[C@H](O)[C@]12C(=O)Nc1ccc(F)cc12` is reported as 32.6% (CDK4; cell-free assay, inhibitor, TR-FRET; 1 µM).
With `Cc1nn(C)cc1-c1nc2c(N3CCN(Cc4ccc(Cl)cc4)CC3)c(Cl)cnc2[nH]1` the remaining binding was 55% (Serine/threonine-protein kinase MRCK beta (CDC42BPB, Homo sapiens, UniProt Q9Y5S2); binding, competition with immobilised ligand; 1 µM).
`COc1ncccc1-c1cnn2ccc(N3CCN(C(=O)OC(C)C)CC3)nc12` has a remaining binding of 100% (Myosin-IIIb (MYO3B, Homo sapiens, UniProt Q8WXR4); binding, competition with immobilised ligand; 1 µM).
For `CCOC(=O)[C@H]1Cc2c(cc([N+](=O)[O-])cc2[N+](=O)[O-])[C@@H](O)[C@@]12C(=O)Nc1cc(Br)ccc12`, the inhibition was 59% (CDK4; cell-free assay, inhibitor, TR-FRET; 1 µM).
